Bioassay records as filed in PubChem.
This is a sample that favours compounds with a hit; in the whole collection about 3.5% have one here.
Pf gametocyte: P. falciparum stage V gametocyte viability inhibition; P. falciparum stage V gametocytes, ATP luminescence, 24 h; inhibition, % at 10.9 µM; 150,000 compounds, 0.065% hits; AID 743093;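 active means inhibition above the mean plus 3 SD of compounds within the control limits, set per campaign, cut at about 38% in these data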
STAT1 activator: increases IFN-gamma driven STAT1 reporter signal. 200,000 compounds, 2.6% hits. NIH 3T3 STAT1-luciferase reporter, luminescence; 100% = IFN-gamma alone, no compound. activation (% of control), % at 5.5 µM. AID 932;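 active means activation above the screen-wide mean activation plus 3 SD, cut at about 130% in these data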
FLuc stim CS: affects firefly luciferase, flagging false hits in luciferase stimulation screens | P08659 | ATPlite luciferase biochemical, luminescence, 10 min; 0 = ATP-free wells, 1 = DMSO control | activation factor at 10 µM | 200,000 tested, under 10 active;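 active means luciferase activation factor, scaled between plate controls, of at least 2 with compound at 10 µM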
Target sequence (P08659 whole entry, looked up): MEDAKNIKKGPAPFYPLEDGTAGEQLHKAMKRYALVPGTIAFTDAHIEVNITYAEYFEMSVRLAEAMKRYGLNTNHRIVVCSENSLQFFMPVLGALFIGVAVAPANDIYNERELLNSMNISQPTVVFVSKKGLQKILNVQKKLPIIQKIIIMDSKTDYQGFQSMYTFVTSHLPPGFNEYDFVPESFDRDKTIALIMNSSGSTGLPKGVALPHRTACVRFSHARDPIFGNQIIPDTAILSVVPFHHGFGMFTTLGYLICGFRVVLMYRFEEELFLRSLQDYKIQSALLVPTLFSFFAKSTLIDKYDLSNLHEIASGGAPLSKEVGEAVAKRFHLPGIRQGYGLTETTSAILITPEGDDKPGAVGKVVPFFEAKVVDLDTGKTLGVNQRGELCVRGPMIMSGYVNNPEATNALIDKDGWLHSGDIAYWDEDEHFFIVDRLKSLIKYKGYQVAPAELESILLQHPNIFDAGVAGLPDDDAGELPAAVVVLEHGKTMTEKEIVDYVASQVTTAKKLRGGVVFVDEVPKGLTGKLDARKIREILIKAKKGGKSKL
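System: cell-free luciferase reagent; medium: PBS as buffer for the ATP substrate; doses: test compounds dosed from 2 mM stocks in 100% DMSO; incubation: 10 min, room temperature; measured by: luminescence from luciferase reaction; read-out: luciferase activation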
FLuc inh counter: counter-screen for luciferase assay inhibitors: firefly luciferase inhibition | P08659 | ATPLite firefly luciferase biochemical luminescence, 10 min | inhibition, % at 10 µM | 200,000 compounds, 1.5% hits | AID 1006;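 active means inhibition above about 50% when tested at 10 µM, limit read from the data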
NF-kB expr up: raises NF-kB expression in human neuronal cells; NF-kB reporter expression; active compounds read high; fold change at 12.5 µM; 190,000 compounds, 1.6% hits; AID 1239; in the data active means fold change above about 3.3
APP 5'UTR act: APP 5'UTR luciferase reporter activation. SH-SY5Y APP 5'UTR luciferase reporter, luminescence; zero percent = DMSO vehicle wells. activation, % at 2 µM. 190,000 compounds, 1% hits;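 active means activation above a set limit, based on mean plus 3 SD of controls, cut at about 140% in these data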
Each line names hits and unclear results; the compound was inactive in the other large screens.

COc1ccc(-c2cc(-c3ccccc3)c(C#N)c(S(C)(=O)=O)n2)cc1	NF-kB expr up 6.3 (no result: Pf gametocyte)
CN(C)/N=C/c1ccc(N2CCOCC2)cc1	FLuc inh counter 63 (no result: Pf gametocyte)
C=CCSc1nn2c(=O)c3ccccc3nc2s1	STAT1 activator 134
Cc1ccc2nc(SCC(=O)Nc3ccc(C(N)=O)cc3)[nH]c2c1	none
CC(NCc1ccc(F)cc1)C(=O)Nc1cc(S(=O)(=O)N2CCCCC2)ccc1Cl (configuration not stated)	none
CC(=O)OCC(=O)Nc1ccc(SC(F)F)cc1	none
CCN=C1S/C(=C\c2sccc2C)C(=O)N1CC	STAT1 activator 130
FC(F)(F)c1cc(-c2ccco2)nc2ncnn12	none
C/C(=N\OC(=O)c1cccc(C(F)(F)F)c1)c1sc(-c2ccccc2)nc1C	NF-kB expr up 4
C/C=C/c1ccc(OCC(=O)O)c(OC)c1	none (no result: STAT1 activator, FLuc stim CS, FLuc inh counter, NF-kB expr up, APP 5'UTR act)
Cc1ccc2c(c1C)NC(=O)C21N2CCCC2C(C(=O)c2ccc3ccccc3c2)C12C(=O)Nc1ccccc12 (configuration not stated)	none (no result: STAT1 activator, FLuc stim CS, FLuc inh counter, NF-kB expr up, APP 5'UTR act)
Cc1nc(-c2ccccc2)sc1C(=O)NN	none
CCOc1cc(C2NC(=O)N(C)C(C)=C2[N+](=O)[O-])ccc1OC(C)=O (configuration not stated)	none
COc1ccc2nc(-c3cccc(N)c3)[nH]c2c1	FLuc inh counter 87 (no result: Pf gametocyte)
Clc1ccc(-c2csc(NNC3=NCCCCC3)n2)cc1	none
COc1cccc(NC(=O)COC(=O)c2nc3nccc(C)n3n2)c1	none
COC(=O)CN1C(=O)S/C(=C/c2cc(C)n(C)c2C)C1=O	STAT1 activator 130
COc1ccc2cc3c(N)c(C(=O)NCc4ccco4)sc3nc2c1	STAT1 activator 137 (no result: Pf gametocyte)
COc1ccc(-n2ccc(-c3nn(-c4cccc(C(F)(F)F)c4)ccc3=O)n2)cc1	none (no result: Pf gametocyte)
CCC1C/C(=C/c2ccco2)C(=O)/C(=C/c2ccco2)C1 (configuration not stated)	none (no result: Pf gametocyte)
O=C(Nc1ccc(NC(=O)c2ccco2)nc1)c1cccnc1	STAT1 activator 134, FLuc inh counter 62 (no result: Pf gametocyte)
O=C(COc1ccc(Cl)cc1Cl)Nc1ccc(Cl)cn1	STAT1 activator 142, FLuc inh counter 86, NF-kB expr up 4.5, APP 5'UTR act 181
Cc1ccc(-c2nnc(SCc3ccccc3F)o2)cc1	STAT1 activator 135, NF-kB expr up 7.3, APP 5'UTR act 142 (no result: Pf gametocyte)
CCN(CC)S(=O)(=O)c1ccc(S(=O)(=O)NCC2CCCO2)cc1 (configuration not stated)	none (no result: STAT1 activator, FLuc stim CS, FLuc inh counter, NF-kB expr up, APP 5'UTR act)
O=C(Nc1ccc(N=Nc2ccccc2)cc1)c1ccc(Cl)cc1Cl	none (no result: Pf gametocyte)
Cc1cc(C)n(CCN(C)C(=O)CCc2nnc(CCC3CCCCC3)o2)n1	STAT1 activator 140
Cc1cccc(-c2noc(-c3ccc4c(c3)OCO4)n2)c1	FLuc inh counter 82, APP 5'UTR act 186 (no result: NF-kB expr up)
S=c1[nH]ncn1/N=C/c1ccc(N2CCOCC2)cc1	FLuc inh counter 87 (no result: APP 5'UTR act)
CC(C)N=c1scc(-c2ccco2)n1/N=C/c1ccc(O)c(O)c1	NF-kB expr up 9.56
CC(=O)n1c2c(c3ccccc31)OC(N)=C(C#N)C2c1ccc(C(C)C)cc1 (configuration not stated)	STAT1 activator 129 (no result: Pf gametocyte)
CC1=NN(c2ccccc2)C(=O)C1/C=C1/NC(=S)NC1=O (configuration not stated)	none (no result: STAT1 activator, FLuc stim CS, FLuc inh counter, NF-kB expr up, APP 5'UTR act)
COc1ccc(/C=C(\NC(=O)c2ccc(OC)cc2)C(=O)N2CCCCC2)cc1	none (no result: STAT1 activator, FLuc stim CS, FLuc inh counter, NF-kB expr up, APP 5'UTR act)
CCc1ccc(NC(=O)Nc2cccs2)cc1	STAT1 activator 134, FLuc inh counter 85, NF-kB expr up 3.8 (no result: Pf gametocyte)
COC(=O)/C=C1\NCCNC1=O	none (no result: STAT1 activator, FLuc stim CS, FLuc inh counter, NF-kB expr up, APP 5'UTR act)
Cc1cnc(NC(=O)C2COc3ccccc3O2)s1 (configuration not stated)	FLuc inh counter 52, APP 5'UTR act 144 (no result: Pf gametocyte)
CC(C)(C)c1csc(NC(=O)c2ccc(Cl)s2)n1	STAT1 activator 137, NF-kB expr up 3.6
COc1ccc(-n2ncc3c(=O)n(CC(=O)NC(C)C)cnc32)cc1	none (no result: STAT1 activator, FLuc stim CS, FLuc inh counter, NF-kB expr up, APP 5'UTR act)
CC(C)(C)c1ccc(C(=O)c2c[nH]c(C(=O)O)c2)cc1	STAT1 activator 142
Cc1cc(/C=C2\NC(=S)N(C)C2=O)ccc1N1CCCC1	STAT1 activator 138
Cc1nc2cc(NCc3nc4ccccc4n3Cc3ccccc3)ccc2n1C	STAT1 activator 135, FLuc inh counter 87 (no result: Pf gametocyte)
CC1CCCCN1C(=S)Nc1ccc(OC(F)F)cc1 (configuration not stated)	none (no result: Pf gametocyte)
COc1cc(C=O)ccc1OCCCCOc1ccccc1[N+](=O)[O-]	none (no result: Pf gametocyte)
COC(=O)c1cc(CSc2nc3ccccc3[nH]2)oc1C	FLuc inh counter 53 (no result: APP 5'UTR act)
CN(C)c1ccc(NC(=O)c2ccc([N+](=O)[O-])cc2Cl)cc1	STAT1 activator 145
CS(=O)(=O)c1nc(-c2ccc(Br)cc2)cc(-c2ccccc2)c1C#N	none (no result: Pf gametocyte)
O=C(NC(=S)NC1CCCCCC1)c1cncc(Br)c1	STAT1 activator 141
O=C(Nc1ccccc1OCc1ccccc1)c1ccccc1Br	none (no result: STAT1 activator, FLuc stim CS, FLuc inh counter, NF-kB expr up, APP 5'UTR act)
Brc1ccc(-c2csc(NC3=NCCCCC3)n2)cc1	STAT1 activator 134
CCN(CC)C(=O)Cn1c(=O)n(-c2ccccc2)c(=O)c2sccc21	none
COCCNc1cc(C)nc2cc(-c3ccc(C)cc3)nn12	none
CCNC(=O)O/N=C(\C)c1sc(-c2ccc(Cl)cc2)nc1C	STAT1 activator 144, NF-kB expr up 7.1, APP 5'UTR act 160
Cc1ccc(C2=NNC(c3cccc(F)c3)S2)cc1 (configuration not stated)	FLuc inh counter 84, NF-kB expr up 3.4, APP 5'UTR act 165
CC(C)(C)C1CCc2c(sc(NC(=O)c3cccs3)c2C(N)=O)C1 (configuration not stated)	FLuc inh counter 58
O=c1c(-c2cnn(-c3ccccc3)c2)coc2cc(O)ccc12	STAT1 activator 132.5, NF-kB expr up 3.69, APP 5'UTR act 140.0 (no result: Pf gametocyte)
CC(C)(C)NC(=O)NC(=O)COC(=O)c1cccc(OC(F)F)c1	none
Cc1ccc(NC(=O)Nc2cccs2)cc1	FLuc inh counter 64 (no result: Pf gametocyte)
COc1ccc(-c2nc(-c3cccc(C)c3)no2)cc1OC	STAT1 activator 138 (no result: Pf gametocyte)
O=C(OCCOc1ccc(Br)cc1)c1ccc(Cl)nc1	none
CCn1c(/N=C/c2c[nH]c3ccccc23)nc2ccccc21	FLuc inh counter 57
Cc1ccc(C(=O)Nc2cccc(-c3cnc4ccccc4n3)c2)cc1	none (no result: Pf gametocyte)
O=C(O)c1ccc(COc2ccc(CO)cc2Cl)cc1	none (no result: Pf gametocyte)
COCC(=O)Nc1nc2ccc(C)cc2s1	NF-kB expr up 3.7
O=C(c1ccc(-c2ccc([N+](=O)[O-])cc2Cl)o1)N1CCOCC1	STAT1 activator 133
